High-throughput results (PubChem)
MT stabilize HCS: microtubule stabilizers in HeLa cells, primary screen, imaging, high-content imaging. HeLa tubulin immunostaining HCS, 24 h; share of cells brighter than vehicle mean+2SD. % tubulin-high responders, % at 10 µM. hit rate 0.83% among 200,000;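 active means plate Z-score above 3 for both tubulin-high and condensed-nucleus cell shares, with cell loss under 80%, at 10 µM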;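 further: anti alpha tubulin signal scored within the nucleus-defined area of each cell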
APP transl inh: inhibitors of APP translation via 5'UTR reporter, primary screen, APP 5'UTR luciferase, SH-SY5Y cells. hit rate 0.82% among 190,000. SH-SY5Y APP 5'UTR-luciferase reporter, luminescence. inhibition, % at 2 µM. AID 1285, 2008;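 active means inhibition above a set limit, derived from the sample mean plus 3 SD, cut at about 45% in these data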
L major viab: Leishmania major promastigote growth inhibition, primary screen; Leishmania major promastigotes, resazurin fluorescence viability; inhibition, % at 10 µM; hit rate 9% among 200,000; AID 1063, 2008; in the data active means inhibition above about 50%;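 further: promastigotes grown with compound for 44 hours at 28 °C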
Ba/F3 V617F tox: reduced viability of JAK2V617F-dependent Ba/F3 cells, primary screen, JAK2V617F inhibitor project, cell-based, Ba/F3 EpoR-JAK2V617F, luminescence. ATP luminescence. hit rate 1.1% among 220,000. AID 1446, 2008. inhibition, % at 5.6 µM;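 active means inhibition above the campaign mean plus 3 SD over all tested compounds, cut at about 24% in these data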;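 further: cytokine-independent growth of Ba/F3 cells driven by EpoR plus mutant JAK2; 0% = DMSO-treated cells and 100% = JAK inhibitor I control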
BaF3 tox: parental Ba/F3 cell viability inhibition, counter-screen for JAK2V617F inhibitor project, murine pro-B, CellTiter-Glo luminescence; CellTiter-Glo ATP luminescence; inhibition, % at 5.6 µM; AID 1486, 2009; hit rate 1.1% among 220,000;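 active means inhibition above a per-campaign cutoff, the mean inhibition of all tested compounds plus 3 SD, cut at about 27% in these data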;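 further: 0% = DMSO wells and 100% = JAK Inhibitor I control wells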
b-catenin transl: modulators of beta-catenin nuclear translocation, primary screen, imaging, HeLa cells, immunofluorescence, high-content; nuclear translocation activity, % at 5 µM; hit rate 0.3% among 190,000; AID 1665, 2009;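 active means nuclear translocation activity above 50% at 5 µM, with a well cell count of 50 or more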;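 further: per-cell ratio of nuclear to cytoplasmic median beta-catenin stain intensity; plate controls were DMSO negative control for no effect and GSK-3 inhibitor IX positive control for full effect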
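Test system: human HeLa cell line; Doses: 5 µM primary, 0.02–20 µM confirmation; Incubation: 24 h compound exposure, 37°C; Detection: beta-catenin immunofluorescence imaging with DAPI; Read-out: beta-catenin nuclear/cytoplasmic ratio, % activation.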
Starred values were filed as active, the others as inactive; / = not tested or not shown. Sampled rows, rich in hits. Any-hit rate of the full collection: about 9.6%.

SMILES | MT stabilize HCS | APP transl inh | L major viab | Ba/F3 V617F tox | BaF3 tox | b-catenin transl
Fc1ccc(/C=N/n2cnn(Cc3ccccc3Cl)c2=S)cc1 | 4 | 62* | 10 | -3 | 1 | -1
Cn1cnnc1SCC(=O)c1c[nH]c2ccccc12 | 3 | -23 | -7 | 2 | 5 | -4
O=C(CN1CCN(c2ncccn2)CC1)N1CCCc2c1c(=O)oc1ccc(O)cc21 | 4 | 72* | -4 | -4 | -2 | 2
CC1=CC(C)(C)Nc2ccc(OC(=O)CN3C(=O)c4cccc5cccc(c45)C3=O)cc21 | 2 | -4 | 95* | -6 | 10 | 4
NC(=O)CC(NC(=O)c1ccccc1)c1ccc(NCCc2ccc(Cl)cc2)c([N+](=O)[O-])c1 (configuration not stated) | / | / | / | / | / | 2
COc1cccc(Oc2c(C)oc3c(CN4CCCCC4)c(O)ccc3c2=O)c1 | / | / | / | -1 | -1 | -1
CCOC(=O)c1ccc(NC(=S)N(CCCN2CCCCC2)Cc2ccco2)cc1 | 3 | -4 | 93* | 0 | 8 | -1
Cc1nn(-c2ccccc2)c2c1C(c1ccc(Br)s1)C(C#N)=C(N)O2 (configuration not stated) | 2 | -12 | 81* | 2 | 5 | -8
COc1ccc(S(=O)(=O)N2CCCC2C(=O)Nc2nc3c(s2)CCCC3)cc1 (configuration not stated) | 2 | 2 | 90* | -3 | 1 | /
Cc1ccc(S(=O)(=O)N(C)c2ccc(OCC(=O)Nc3nnc(C4CC4)s3)cc2)cc1 | 3 | 5 | 96* | -1 | 0 | 1
Cc1cc(C)c2c(n1)sc1c(-c3ccccc3)c(C#N)c(N)nc12 | 4 | 4 | -2 | 0 | 4 | 3
Cn1nc(C(=O)OCc2ccc(Br)cc2F)c2ccccc2c1=O | 2 | -4 | -12 | 5 | 4 | 2
CCOC(=O)C(C)Oc1cccc2c(=O)n(CC(=O)NCc3ccccc3)ccc12 (configuration not stated) | / | / | / | 73* | 76* | 51*
Cc1c(Br)c([N+](=O)[O-])nn1C(C)C(=O)NCc1cccnc1 (configuration not stated) | 1 | -5 | 13 | 0 | 5 | 4
CCNC(=O)C1CC(=O)OC12CCCCC2 (configuration not stated) | 2 | 8 | -7 | 2 | 8 | 0
N#CC1=C(N)Nc2ncnn2C1c1ccc([N+](=O)[O-])cc1 (configuration not stated) | / | / | / | -2 | -3 | 0
CC[C@H](C)[C@@H](NC(=O)O[C@@H]1C(=O)c2cc(Br)ccc2O[C@H]1c1cccc(OC)c1)C(=O)OC | 5 | -17 | 0 | -4 | 1 | -1
O=C(NCC1CCCO1)C(c1cccs1)N(Cc1ccccc1)C(=O)c1ccc(-c2ccccc2)[nH]1 (configuration not stated) | 4 | -18 | 68* | 5 | 5 | -2
COc1ccc(C2CC(C(F)(F)F)n3nc(C(=O)NCc4c(C)nn(C)c4C)c(Cl)c3N2)cc1 (configuration not stated) | 3 | -11 | 1 | 36* | 44* | -3
C/C(=N\Nc1nc(N2CCCCCC2)nc(N2CCCCCC2)n1)c1ccccc1 | 3 | -10 | 51* | -3 | 8 | -2
Cn1c(=O)c2c(nc(SCCN3CCCCC3)n2Cc2ccccc2)n(C)c1=O | 3 | 3 | 90* | -1 | 0 | 2
O=C(COC(=O)c1cnccn1)c1cccc([N+](=O)[O-])c1 | / | / | / | -1 | 1 | 0
COc1cc2[nH]c(=S)nc(NCCc3ccc(C)cc3)c2cc1OC | 2 | -4 | 97* | -1 | 2 | -3
COC(=O)[C@@]1(Cc2ccc(OC)cc2)[C@H]2c3cc(C(=O)N4CCCC4)n(CCSCCO)c3C[C@H]2CN1C(=O)c1ccccc1 | 4 | 1 | 51* | -1 | 6 | -2
C(=N\Nc1nc2ccccc2[nH]1)/c1ccncc1 | 3 | -10 | 14 | 1 | 3 | 2
SMILES | MT stabilize HCS | APP transl inh | L major viab | Ba/F3 V617F tox | BaF3 tox | b-catenin transl
Cc1nn(C2CCS(=O)(=O)C2)c(Cl)c1/C=C/C(=O)OCC(=O)Nc1ccccc1OC(F)F (configuration not stated) | 1 | -9 | 51* | -2 | 2 | -2
O=C(CCC1CCCC1)N1CCC(N2CCN(c3ccccc3)CC2)CC1 | 4 | 4 | 93* | 0 | 2 | 1
COCc1cc(S(=O)c2ccc(Cl)cc2)nc(C)n1 (configuration not stated) | 6 | -8 | 99* | 5 | -8 | 1
O=S1(=O)C=C(Sc2nc3ccccc3s2)c2ccccc21 | 3 | 96* | 100* | 101* | 105* | 6
CCCSc1cc(NCCOC(C)=O)c([N+](=O)[O-])c2nonc12 | 1 | -5 | 67* | 7 | 8 | 0
O=C(Nc1ccccc1)C1=C[C@@H](C2CCCCC2)C[C@@H](OCc2ccc(CO)cc2)O1 | 1 | 4 | 97* | 2 | 2 | 2
O=[N+]([O-])c1cc(C(F)(F)F)ccc1N1CCCNCC1 | 3 | -5 | 79* | -3 | 1 | 1
CC1CC(CCC(=O)NC(=S)Nc2ccc(S(N)(=O)=O)cc2)C(=O)O1 (configuration not stated) | 3 | -8 | 10 | -5 | 0 | -3
CN1/C(=C\C(=O)c2cccnc2)C(C)(C)c2ccccc21 | 2 | -34 | 7 | -1 | 7 | 1
CCN(CC)c1ccc(/C=N/NC(=O)CN2CCCc3ccccc32)cc1 | 4 | 2 | 6 | -4 | 3 | 4
O=C(Nc1cccnc1)c1ccc(Cl)c(S(=O)(=O)N2CCc3ccccc32)c1 | 4 | 3 | 59* | 0 | -3 | 0
Cc1ccc(Nc2nc(-c3sc(NC(=O)c4ccco4)nc3C)cs2)cc1 | 3 | -3 | 61* | -2 | 3 | 11
CCNc1nc(NC(C)(C)C)nc(N(CC)n2cnnc2)n1 | 1 | -16 | 2 | -2 | 5 | /
COc1cccc(-n2c(=O)[nH]cc(C(=O)Nc3ccc(NC(C)=O)cc3)c2=O)c1 | 5 | -17 | -9 | -4 | 2 | 1
OC1CCN(Cc2cccc(Oc3ccccc3)c2)CC1 | 3 | -7 | 100* | -3 | 1 | 2
S=C(NCCSCc1ccc(Cl)cc1Cl)Nc1ccccc1 | 1 | -4 | 84* | -3 | 7 | -1
CC1CN(c2ccc([N+](=O)[O-])cc2Cl)CCN1S(C)(=O)=O (configuration not stated) | / | / | / | -3 | 3 | 1
COc1ccc(NC(=S)/N=C(\N)Nc2nc(C)c3ccccc3n2)cc1 | / | / | / | -1 | 3 | 1
